# The source made the active and inactive calls. The calls are words filed in the database; no cut-off is given here.
# Key:
# Mus musculus [1] = experiment: Acute toxicity in Swiss albino mouse assessed as lethal effect at 100 mg/kg/day, po after 72 hrs; type: organism-based; parameters: route oral; settings: in vivo
# How it was run: (§1)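 Oral single dose suspended in 0.5% carboxymethylcellulose, given after a 24 h fast; food and water returned 1 h after dosing. Vehicle-only controls. Mice observed at 1 h, then once daily for 72 h, for toxic signs and mortality.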
# Mus musculus [2] = experiment: Acute toxicity in Swiss albino mouse assessed as lethal effect at 50 mg/kg/day, po after 72 hrs; type: organism-based; parameters: route oral; settings: in vivo; how it was run: as §1
# Mus musculus [3] = experiment: Antiinflammatory activity against carrageenan-induced paw edema in Swiss albino mouse assessed as swelling thickness at 50 mg/kg, po after 360 mins; type: functional
# How it was run: (§2)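 Oral dosing in 0.5% CMC; vehicle to controls. Then carrageenan (0.5 mg/25 ll, freshly suspended in 154 mM saline) injected into the right hind paw subplantar tissue; saline into the left paw. Right-left footpad thickness difference measured by dial gauge calliper every 90 min over 6 h. Inhibition % is relative to vehicle control. n = 6; mean ± SEM.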
# Mus musculus [4] = experiment: Gastric-ulcerogenic effect in Swiss albino mouse assessed as lesions at 25 mg/kg, po; type: functional, organism-based; parameters: dose 25 mg/kg
# How it was run: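 Mice killed under deep ether anesthesia 3 h after the writhing test; the oral dose in 0.5% CMC was the one used in that test. Stomachs removed, opened along the great curvature and examined under a dissecting microscope for lesions or bleeding. Reported as ratio of ulceration; n = 6.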
# Mus musculus [5] = experiment: Inhibition of p-benzoquinone-induced writhing in Swiss albino mouse at 25 mg/kg, po relative to control; type: functional
# How it was run: (§3)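 Mice, n = 6 per group, dosed orally with a suspension in 0.5% sodium CMC. 60 min later, 0.1 ml/10 g of 2.5% […] p-benzoquinone in distilled water given ip. Abdominal writhes counted per animal for 15 min, starting 5 min after injection. Expressed as % change in mean writhing count versus vehicle controls.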
# Mus musculus [6] = experiment: Inhibition of p-benzoquinone-induced writhing in Swiss albino mouse at 100 mg/kg, po relative to control; type: functional; how it was run: as §3
# Mus musculus [7] = experiment: Antiinflammatory activity against carrageenan-induced paw edema in Swiss albino mouse assessed as swelling thickness at 50 mg/kg, po after 270 mins; type: functional; how it was run: as §2
# Mus musculus [8] = experiment: Antiinflammatory activity against carrageenan-induced paw edema in Swiss albino mouse assessed as swelling thickness at 25 mg/kg, po after 360 mins; type: functional; how it was run: as §2
# Mus musculus [9] = experiment: Acute toxicity in Swiss albino mouse assessed as lethal effect at 200 mg/kg/day, po after 72 hrs; type: organism-based; parameters: route oral; settings: in vivo; how it was run: as §1
# Mus musculus [10] = experiment: Inhibition of carrageenan-induced paw edema in Swiss albino mouse at 100 mg/kg, po after 180 mins relative to control; type: functional; settings: 3 h; how it was run: as §2
# Mus musculus [11] = experiment: Inhibition of carrageenan-induced paw edema in Swiss albino mouse at 200 mg/kg, po after 270 mins relative to control; type: functional; settings: 4.5 h; how it was run: as §2
# Mus musculus [12] = experiment: Antiinflammatory activity against carrageenan-induced paw edema in Swiss albino mouse assessed as swelling thickness at 50 mg/kg, po after 180 mins; type: functional; how it was run: as §2
# Mus musculus [13] = experiment: Antiinflammatory activity against carrageenan-induced paw edema in Swiss albino mouse assessed as swelling thickness at 25 mg/kg, po after 90 mins; type: functional; how it was run: as §2
# Mus musculus [14] = experiment: Inhibition of carrageenan-induced paw edema in Swiss albino mouse at 50 mg/kg, po after 90 mins relative to control; type: functional; settings: 1.5 h
# How it was run: (§4)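 Mice, n = 6 per group. Test agent given orally as a suspension in 0.5% sodium CMC in distilled water; controls received vehicle only. Afterwards, 0.5 mg/25 ll carrageenan in saline (154 mM NaCl) injected subplantar into the right hind paw, saline into the left. Right-minus-left footpad thickness measured by dial gauge caliper every 90 min for 6 h. Inhibition is relative to vehicle-control group means.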
# Mus musculus [15] = experiment: Antiinflammatory activity against carrageenan-induced paw edema in Swiss albino mouse assessed as swelling thickness at 25 mg/kg, po after 270 mins; type: functional; how it was run: as §2
# Mus musculus [16] = experiment: Antiinflammatory activity against carrageenan-induced paw edema in Swiss albino mouse assessed as swelling thickness at 200 mg/kg, po after 90 mins; type: functional; how it was run: as §2
# Mus musculus [17] = experiment: Inhibition of carrageenan-induced paw edema in Swiss albino mouse at 25 mg/kg, po after 90 mins relative to control; type: functional; settings: 1.5 h; how it was run: as §2
# Mus musculus [18] = experiment: Antiinflammatory activity against carrageenan-induced paw edema in Swiss albino mouse assessed as swelling thickness at 200 mg/kg, po after 180 mins; type: functional; how it was run: as §2
# Mus musculus [19] = experiment: Inhibition of carrageenan-induced paw edema in Swiss albino mouse at 100 mg/kg, po after 270 mins relative to control; type: functional; settings: 4.5 h; how it was run: as §2
# Mus musculus [20] = experiment: Analgesic activity against p-benzoquinone-induced abdominal constriction in Swiss albino mouse assessed as number of writhings at 50 mg/kg, po; type: functional, Abdomen
# How it was run: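 Test samples given orally in 0.5% CMC; vehicle to controls. 60 min later, 2.5% (v/v) p-benzoquinone in distilled water, 0.1 ml/10 g, given i.p. Mice housed singly; writhes counted for 15 min starting 5 min after injection. Activity is % change from vehicle controls. n = 6; mean ± SEM.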
# Mus musculus [21] = experiment: Inhibition of carrageenan-induced paw edema in Swiss albino mouse at 100 mg/kg, po after 90 mins relative to control; type: functional; settings: 1.5 h; how it was run: as §2
# Mus musculus [22] = experiment: Antiinflammatory activity against carrageenan-induced paw edema in Swiss albino mouse assessed as swelling thickness at 100 mg/kg, po after 360 mins; type: functional; how it was run: as §2
# Mus musculus [23] = experiment: Inhibition of carrageenan-induced paw edema in Swiss albino mouse at 25 mg/kg, po after 180 mins relative to control; type: functional; settings: 3 h; how it was run: as §2
# Mus musculus [24] = experiment: Inhibition of carrageenan-induced paw edema in Swiss albino mouse at 50 mg/kg, po after 360 mins relative to control; type: functional; settings: 6 h; how it was run: as §4
structure (smiles),measurement,setting,value
CCS(=O)(=O)c1nc(-c2ccc(Cl)cc2)n[nH]1,Activity,Mus musculus [1],Non-toxic
same,Activity,Mus musculus [2],Non-toxic
same,Activity,Mus musculus [3],39.4 10^-2mm
same,Activity,Mus musculus [4],Active
same,inhibition in vivo at 25 mg/kg,Mus musculus [5],26.5%
same,inhibition in vivo at 100 mg/kg,Mus musculus [6],56.9%
same,Activity,Mus musculus [7],37.2 10^-2mm
same,Activity,Mus musculus [8],61.2 10^-2mm
same,Activity,Mus musculus [9],Non-toxic
same,inhibition in vivo at 100 mg/kg,Mus musculus [10],39.8%
same,inhibition in vivo at 200 mg/kg,Mus musculus [11],14.5%
same,Activity,Mus musculus [12],36.1 10^-2mm
same,Activity,Mus musculus [13],45.8 10^-2mm
same,inhibition in vivo at 50 mg/kg,Mus musculus [14],33.5%
same,Activity,Mus musculus [15],57.9 10^-2mm
same,Activity,Mus musculus [16],45.5 10^-2mm
same,inhibition in vivo at 25 mg/kg,Mus musculus [17],13.9%
same,Activity,Mus musculus [18],48.9 10^-2mm
same,inhibition in vivo at 100 mg/kg,Mus musculus [19],41.3%
same,Activity,Mus musculus [20],20.8
same,inhibition in vivo at 100 mg/kg,Mus musculus [21],39.3%
same,Activity,Mus musculus [22],35.3 10^-2mm
same,inhibition in vivo at 25 mg/kg,Mus musculus [23],16.5%
same,inhibition in vivo at 50 mg/kg,Mus musculus [24],45.3%

# — ChEMBL document CHEMBL1142894, “Preparation of 5-aryl-3-alkylthio-l,2,4-triazoles and corresponding sulfones with antiinflammatory-analgesic activity” (Bioorg Med Chem, 2007)
